# Bioassay records (PubChem BioAssay)
# This is a sample that favours compounds with a hit; in the whole collection about 2.9% have one here.
# IMP-1 inh – IMP-1 metallo-beta-lactamase inhibitors, primary screen, biochemical, epi-absorbance readout, Pseudomonas aeruginosa enzyme; inhibition, % at 5.6 µM; purified IMP-1, nitrocefin hydrolysis, epi-absorbance fluorescence; 0.45% of 290,000 active; metallo-beta-lactamase IMP-1 (Pseudomonas aeruginosa);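 active = inhibition above the mean plus 3 SD of all compounds in the same screening run, cut at about 4.5% in these data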;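 note: 0% = IMP-1 with DMSO and 100% = DMSO wells lacking enzyme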
#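 System: Purified recombinant IMP-1 metallo-beta-lactamase enzyme | Measured by: Fluorescence quenching readout, ex 480/em 530 nm | Replication: Singlicate | Incubation: 15 min preincubation plus 25 min reaction at 25 °C | Evaluation: Percent inhibition from optical density relative to buffer-blank wells | Benchmarks: DMSO with and without IMP-1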
# Mot1-301 SUMO – yeast Mot1-301 growth rescue at high temperature, primary screen, SUMOylation pathway inhibitor project, S. cerevisiae, ATP luminescence, 38.5C | S. cerevisiae Mot1-301 growth rescue; percent above DMSO median, 100 means doubled | growth rescue, % at 18.8 µM | 1% of 320,000 active;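 active = every valid replicate shows activation above 250% relative to neutral control wells; inactive = the rest, any valid replicate at or below 250%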;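 note: OY570 slx delta 5 strain wells were the positive control but not used for scaling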
# VIM-2 inh – VIM-2 metallo-beta-lactamase inhibitors, primary screen, biochemical, epi-absorbance readout, Pseudomonas aeruginosa enzyme. AID 1527, 2009. inhibition, % at 5.6 µM. purified VIM-2, nitrocefin hydrolysis, epi-absorbance fluorescence. 0.89% of 290,000 active;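 active = inhibition above the mean of all tested compounds plus 3 SD, cutoff set per screening run, cut at about 7.5% in these data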;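 note: red hydrolysis product quenches plate fluorescence so inhibitors raise well fluorescence; 0% = enzyme with DMSO and 100% = DMSO without enzyme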
# NALP1 inh – NALP1 inflammasome inhibitors in reconstituted yeast, colorimetric, S. cerevisiae, triplicate retest; S. cerevisiae NALP1/ASC/caspase-1 growth, X-gal OD620, 72 h; inhibition, % at 10 µM; 0.61% of 280,000 active; in the data active = inhibition mostly above about 24%, no sharp cut-off; inactive = mostly below about 32%
# NLRP3 yeast inh – NALP3 inflammasome inhibitors in reconstituted yeast, primary screen, luminescence, uHTS; AID 2825, 2010; inhibition, % at 10 µM; Yeast reconstituted NLRP3/ASC/caspase-1, beta-gal luminescence, 24 h; 0.39% of 330,000 active;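 active = inhibition of 50% or more; inactive = inhibition below 50%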;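 note: plate controls were induced DMSO wells for no effect and uninduced yeast grown without galactose for full effect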
# PolyA inhibitor – polyadenylation inhibitors in yeast reporter cells, primary screen, luminescence, S. cerevisiae | 0.02% of 300,000 active | AID 1875, 2009 | activity score, % at 12 µM | S. cerevisiae SKY197-pL101 polyadenylation reporter, beta-gal luminescence; efflux-impaired pdr1/pdr3 knockout yeast; score 100 = 6 SD above DMSO;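 active = lowest replicate activity score at least 50, where 100 means six control SD above control mean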;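 note: yeast exposed to compound for 9 h at 30 °C; higher score means more reporter readthrough which indicates perturbed polyadenylation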
# An asterisk follows results filed as active; x = no result shown.
SMILES,IMP-1 inh,Mot1-301 SUMO,VIM-2 inh,NALP1 inh,NLRP3 yeast inh,PolyA inhibitor
CCc1nc2ccccc2n1CC1CC1(Cl)Cl (stereo not drawn),-2,173,-3,37*,-17,-19
COc1ccccc1NC1=C(NC(C)=O)C(=O)c2ccccc2C1=O,-4,x,-2,-2,x,-15
Cc1ccc(Sc2ncnc3onc(C)c23)cc1,-4,-20,-3,-9,43,8
CCOC(=O)c1cnc2c(ccc3ccccc32)c1NCCN(C)C,0,-2,12*,9,26,-19
COc1ccc(OC)c(N2CC(O)=C(c3nc4ccccc4s3)C2=N)c1,4.5*,361,-3,12,8,0
CCc1cc2c(SCC(=O)Nc3cc(C)on3)ncnc2s1,-5,3,-2,-13,20,-16
O=C1NN(c2ccccc2)C(=O)/C1=C\c1ccccc1OCC(=O)N1CCOCC1,4.5*,4,-1,22,-4,2
Cc1noc2ncnc(Sc3ccc(Cl)cc3)c12,-4,324*,-5,26,37,-26
O=c1c2ccccc2nc(SCc2ccncc2)n1CC1CCCO1 (stereo not drawn),-3,0,-1,-4,6,-3
CC(Nc1nc2ccccc2n2cnnc12)c1ccccc1 (stereo not drawn),-3,63,-5,-8,2,-11
O=S(=O)(NCC1CCN(c2ccc(S(=O)(=O)N3CCOCC3)cc2)CC1)c1ccc(F)cc1,-1,-3,-2,13,14,-16
O=C(c1ccc(Cl)cc1)c1c[nH]cc1-c1ccccc1,4.5*,-3,2,4,17,-5
CCN(C(=O)Cn1nnc(-c2ccccc2)n1)C1CCS(=O)(=O)C1 (stereo not drawn),x,-14,x,x,14,-8
c1cc(Nc2cccc3nccnc23)c2nccnc2c1,-2,7,8.6*,15,34,-48
CCOC(=O)c1cnc2c(cnn2C)c1NCCCN(C)C,-2,x,8.4*,-5,-3,-3
Cc1oc(C(C)(C)C)cc1C(=O)NC1CCN(Cc2ccccc2)CC1,0,69,0,1,14,13
CC(C)(C)c1cc(C(=O)O)c(CN2CCCCC2)o1,-6,5,-5,38*,7,11
O=C(O)C(=O)Cc1c[nH]c2ccccc12,4.5*,33,-1,22,1,-5
Brc1ccc(OCc2ccccc2)c(CNCc2ccncc2)c1,-2,262*,-2,26,17,-100
COC1=C(Nc2ccccc2OC)C(=O)c2ccccc2C1=O,1,9,10.0*,x,15,0
ClC1(Cl)CC1Cn1c(C2CC2)nc2ccccc21 (stereo not drawn),-1,-2,-1,2,8,-14
O=c1/c(=C\c2cccc(O)c2)sc2nc(-c3ccccc3)c(-c3ccccc3)n12,-2,6,-1,x,-17,-1
c1ccc(Nc2nc(-c3ccccc3)ns2)cc1,-2,56,-2,-17,32,3
Cc1ccc(S(=O)(=O)NCC(C)n2nc(C)nc2C)cc1 (stereo not drawn),-2,3,-1,-15,14,-16
COc1ccc(C(=O)c2c[nH]cc2-c2ccccc2)cc1,-1,-1,-2,10,7,-19
CCOC(=O)c1cnc2c(ccc3ccccc32)c1NCCO,-1,-6,4,-94,30,-10
CN(C(=O)CSc1ncnc2sc3c(c12)CCCC3)C1CCS(=O)(=O)C1 (stereo not drawn),x,-6,x,x,15,x
Fc1ccc(Nc2cccc3nccnc23)cc1,-4,55,0,21,13,0
COc1ccc(N(C(=O)c2snc(C(N)=O)c2N)C(C(=O)NCC2CCCO2)c2ccc(C)o2)cc1OC (stereo not drawn),-1,-6,-2,8,4,-3
CCc1ccccc1N=C1S/C(=C/c2ccccc2OCC(=O)N2CCOCC2)C(=O)N1C,-1,-5,0,12,23,-2
